For orientation: viability means a read-out of living cells in per cent, often relative to untreated cells. For orientation: inhibition means the drop in the measured response relative to a control, in per cent.

Active and inactive are the calls of the source.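 Rule for the calls, unless noted: active = viability loss from added drug above about 55%, and viability with drug at most 40%, in both replicates (limit read from the data, passing the limit was not always enough); inconclusive = both conditions met in only one replicate; inactive = neither replicate meets both conditions.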

Test [1] in a line: Her2 expression decrease, cell viability multiplex – SKBR3 breast tumor cells, AlphaScreen, ATP viability, primary screen (AID 461;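 active = Her2 level under about 52% in both replicate screens, with viability over 70% of control, limit read from the data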;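 for Her2 level: lower value means less Her2 protein in the cells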;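 for viability: percent of carrier control wells set as 100% viability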). Particulars: SKBR3 Her2 protein level, 18-24 h, measured here: SKBR3 viability, ATP luminescence, at 10 µM. In general terms: Alpha assays give light when donor and acceptor beads are brought close together.
Test [2] deals with Receptor tyrosine-protein kinase erbB-2 (Homo sapiens) (UniProt P04626). Described as above. To be noted: 18-24 h, at 10 µM, stronger effect = lower value.
Sequence of Receptor tyrosine-protein kinase erbB-2 (Homo sapiens) (P04626 whole entry, looked up): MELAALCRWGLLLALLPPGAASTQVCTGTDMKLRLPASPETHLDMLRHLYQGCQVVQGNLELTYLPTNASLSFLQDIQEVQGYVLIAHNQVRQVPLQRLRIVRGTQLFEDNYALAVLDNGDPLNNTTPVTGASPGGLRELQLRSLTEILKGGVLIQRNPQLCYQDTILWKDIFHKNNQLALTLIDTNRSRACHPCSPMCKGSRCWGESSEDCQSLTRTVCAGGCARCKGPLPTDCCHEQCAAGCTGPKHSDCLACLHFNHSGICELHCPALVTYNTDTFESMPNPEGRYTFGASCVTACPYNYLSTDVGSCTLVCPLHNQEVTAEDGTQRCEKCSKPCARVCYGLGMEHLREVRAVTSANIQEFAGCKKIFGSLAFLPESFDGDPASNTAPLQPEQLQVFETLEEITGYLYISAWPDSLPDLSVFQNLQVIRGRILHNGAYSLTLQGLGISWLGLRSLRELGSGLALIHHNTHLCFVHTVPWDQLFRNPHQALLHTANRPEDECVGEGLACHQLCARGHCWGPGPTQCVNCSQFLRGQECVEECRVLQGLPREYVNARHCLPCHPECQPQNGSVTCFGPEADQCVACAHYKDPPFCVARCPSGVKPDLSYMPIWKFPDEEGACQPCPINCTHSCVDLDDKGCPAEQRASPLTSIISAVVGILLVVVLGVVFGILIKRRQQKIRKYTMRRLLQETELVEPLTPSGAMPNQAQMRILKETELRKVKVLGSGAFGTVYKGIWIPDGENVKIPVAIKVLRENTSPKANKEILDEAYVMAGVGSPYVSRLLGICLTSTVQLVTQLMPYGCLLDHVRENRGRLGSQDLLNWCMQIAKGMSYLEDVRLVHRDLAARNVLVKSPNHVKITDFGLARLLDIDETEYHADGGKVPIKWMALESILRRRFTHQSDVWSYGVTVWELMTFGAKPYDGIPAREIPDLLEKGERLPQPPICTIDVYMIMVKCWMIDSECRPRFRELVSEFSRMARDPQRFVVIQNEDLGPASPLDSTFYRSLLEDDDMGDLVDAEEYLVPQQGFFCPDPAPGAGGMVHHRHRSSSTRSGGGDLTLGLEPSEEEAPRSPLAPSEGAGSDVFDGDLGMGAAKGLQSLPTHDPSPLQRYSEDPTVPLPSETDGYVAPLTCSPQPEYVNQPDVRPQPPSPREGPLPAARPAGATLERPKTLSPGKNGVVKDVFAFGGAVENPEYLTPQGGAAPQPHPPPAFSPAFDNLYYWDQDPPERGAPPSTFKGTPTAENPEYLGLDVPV
Test [3] can be described thus: reduced viability of SK-BR-3 breast cancer cells – cell-based, 24 h, human, pilot screen (AID 572;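 active = viability at or below 10% of carrier control in both of two separate runs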;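 note: compound exposure lasted between 18 and 24 h rather than exactly 24 h; 100% = carrier-treated control wells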). Particulars: SK-BR-3 viability, CellTiter-Glo luminescence, at 10 µM, stronger effect = lower value. A general note: ATP-based viability assays read luminescence as a measure of living cells.
Test [4] is described as follows: HUVEC growth inhibition – cell-based, human, primary screen (AID 575;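 active = viability at or below 30% in both replicate assays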;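 note: 100% = median of untreated cell wells with 0.1% DMSO on each plate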). Particulars: HUVEC proliferation, CellTiter-Glo luminescence, 72 h; at 10 µM; stronger effect = lower value. Put shortly:
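System – primary HUVEC, no more than 12 passages · Medium – Low-serum (2% FBS) EBM, supplemented · Times – 72 h exposure, 37 °C, 5% CO2, 30 min RT equilibration · Measured by – luminescent ATP assay · Read-out – % viability relative to median vehicle-well signal on each plate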

A short description of test [5]: H69AR cell proliferation blockers – human, duplicate replicates, primary screen (AID 580;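 active = viability at or under a set limit in both replicates, limit being median viability minus 3 SD, cut at about 48% in these data, passing the limit was not always enough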;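 note: 100% = mean luminescence of untreated wells and 0% = no signal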). To be noted: H69AR lung tumor cells viability, ATP luminescence, 72 h; at 10 µM; stronger effect = lower value.
Test [6] is described as follows: MRP1 drug-resistance reversers in H69AR cells – cell-based, doxorubicin co-treatment, pilot screen (AID 601). Particulars: CellTiter-Glo, 72 h, at 10 µM; for differential viability (reversal): stronger effect = higher value.
A short description of test [7]: yeast transport mutant growth inhibition pilot in 384-well plates, post-Golgi transport modulator project (AID 636; in the data active = inhibition above about 31%). Particulars: absorbance 615 nm, about 18 h, stronger effect = higher value.
Test [8] in a line: growth suppression of yeast trafficking mutant, preliminary HTS, modulators of trafficking downstream of Golgi apparatus project, 1536-format plate, OD 615 nm (AID 637; in the data active = inhibition above about 30%). Particulars: yeast transport mutant growth, absorbance 615 nm, 18 h; stronger effect = higher value.
Where [9] appears, read: H69AR cells + 2 uM doxorubicin, measured here: viability with 2 uM doxorubicin, stronger effect = lower value.
Setting [10] is: H69AR cells, compound alone cytotoxicity.

With `COC(=O)c1c(O)ccc(Oc2ccccc2)c1C(=O)OC`, the viability was 104% in test [1]; 104% (inactive) in test [3]; 95.9% (inactive) in test [4]; 85.3% (inactive) in test [5]; 86.4% in test [6] (setting [9]); 85.3% in test [6] (setting [10]). Besides, the Her2 level in test [2] is 119% (inactive). Also, the differential viability (reversal) in test [6] (H69AR cells + 2 uM doxorubicin) was -1.09% (inactive). Besides, the inhibition in test [7] was -4.49% (inactive); in test [8] it was -4.67% (inactive).
With `CCOC(=O)c1c(C)oc2ccc(O)c(CN3CCCCC3)c12`, the viability is 87.5% in test [1]; 87.5% (inactive) in test [3]; 90.2% (inactive) in test [4]; 86.9% (inactive) in test [5]; 90.7% in test [6] (setting [9]); 86.9% in test [6] (setting [10]). Moreover, the Her2 level in test [2] was 79.5% (inactive). In addition, in test [6] (H69AR cells + 2 uM doxorubicin), the differential viability (reversal) is -3.83% (inactive). Moreover, the inhibition is -1.84% (inactive) in test [7] and 2.22% (inactive) in test [8].
With `COCCSc1ccccc1C(=O)Nc1nncs1`, the viability in test [1] was 88%; in test [3], 88% (inactive); in test [4] it was 96.2% (inactive); in test [5], 92.5% (inactive); in test [6] (setting [9]) it was 89.2%; in test [6] (setting [10]), 92.5%. The Her2 level in test [2] was 102% (inactive). Further, the differential viability (reversal) in test [6] (H69AR cells + 2 uM doxorubicin) is 3.37% (inactive). Moreover, the results for the inhibition in test [7] and in test [8] were -4.73% (inactive) and 2.22% (inactive), respectively.
Take `c1ccc(-c2ccccc2OCCn2cncn2)cc1`: the viability in test [1] was 93%; in test [3] it was 93% (inactive); in test [4], 104% (inactive); in test [5], 99.8% (inactive); in test [6] (setting [9]) it was 83.9%; in test [6] (setting [10]), 99.8%. In test [2], the Her2 level is 79% (inactive). Moreover, the differential viability (reversal) in test [6] (H69AR cells + 2 uM doxorubicin) is 15.9% (inactive). Besides, the inhibition in test [7] is -5.41% (inactive); in test [8], 0.98% (inactive).
`O=C(CCSc1nnc(-c2ccncc2)o1)Nc1ccccc1`: the viability in test [1] is 90.5%; in test [3], 90.5% (inactive); in test [4], 108% (inactive); in test [5], 100% (inactive); in test [6] (setting [9]), 89.8%; in test [6] (setting [10]), 100%. The Her2 level in test [2] was 80.5% (inactive). The differential viability (reversal) in test [6] (H69AR cells + 2 uM doxorubicin) is 10.3% (inactive). For the same compound, the inhibition in test [7] was -0.79% (inactive); in test [8], 5.27% (inactive).
With `CCCNS(=O)(=O)c1ccc(C(=O)NCC2CCCO2)cc1` (stereo not given), the viability was 96.5% in test [1]; 96.5% (inactive) in test [3]; 106% (inactive) in test [4]; 95.1% (inactive) in test [5]; 96.4% in test [6] (setting [9]); 95.1% in test [6] (setting [10]). Further, the Her2 level in test [2] is 74.5% (inactive). For the same compound, the differential viability (reversal) in test [6] (H69AR cells + 2 uM doxorubicin) was -1.32% (inactive). Also, the inhibition in test [7] is -3.56% (inactive); in test [8], 0.16% (inactive).
Take `Cc1ccccc1-n1c(=O)c2ccccc2n2nnnc12`: the viability in test [1] is 80%; in test [3] it was 80% (inactive); in test [4], 101% (inactive); in test [5] it was 93% (inactive); in test [6] (setting [9]), 94.1%; in test [6] (setting [10]), 93%. Besides, the Her2 level in test [2] is 112% (inactive). The differential viability (reversal) in test [6] (H69AR cells + 2 uM doxorubicin) was -1.09% (inactive). Further, the results for the inhibition in test [7] and in test [8] were 0% (inactive) and -15.6% (inactive), respectively.
Take `CCOC(=O)N1CCN(C(=O)c2ccc3c(SCC(=O)O)c4c(nc3c2)CCCC4)CC1`: the viability was 95.5% in test [1]; 95.5% (inactive) in test [3]; 93.8% (inactive) in test [4]; 100% (inactive) in test [5]; 93.9% in test [6] (setting [9]); 100% in test [6] (setting [10]). Moreover, the Her2 level in test [2] was 92.5% (inactive). Moreover, the differential viability (reversal) in test [6] (H69AR cells + 2 uM doxorubicin) is 6.52% (inactive). Moreover, the inhibition in test [7] was 0.13% (inactive); in test [8], 22.3% (inactive).
For `COc1ccccc1C1C(C(C)=O)=C(O)C(=O)N1CCc1ccccc1` (stereo not given), the viability in test [1] was 93.5%; in test [3], 93.5% (inactive); in test [4], 98.1% (inactive); in test [5] it was 104% (inactive); in test [6] (setting [9]), 94.5%; in test [6] (setting [10]) it was 104%. In test [2], the Her2 level is 102% (inactive). Also, in test [6] (H69AR cells + 2 uM doxorubicin), the differential viability (reversal) was 9.69% (inactive). Further, the inhibition in test [7] was -5.07% (inactive); in test [8], 3.87% (inactive).
Turning to `CC1(C)OC(=O)C(=CNc2ccccc2)C(=O)O1`, the viability in test [1] was 98%; in test [3], 98% (inactive); in test [4], 98.7% (inactive); in test [5], 108% (inactive); in test [6] (setting [9]), 97.2%; in test [6] (setting [10]), 108%. For the same compound, in test [2], the Her2 level is 94% (inactive). Also, the differential viability (reversal) in test [6] (H69AR cells + 2 uM doxorubicin) is 10.9% (inactive). Besides, the inhibition was 0.39% (inactive) in test [7] and 0.18% (inactive) in test [8].
As for `Cn1c(=O)c2c(nc(Br)n2CCSc2ncccn2)n(C)c1=O`, the viability was 98% in test [1]; 98% (inactive) in test [3]; 106% (inactive) in test [4]; 103% (inactive) in test [5]; 81.1% in test [6] (setting [9]); 103% in test [6] (setting [10]). In test [2], the Her2 level is 114% (inactive). Also, the differential viability (reversal) in test [6] (H69AR cells + 2 uM doxorubicin) was 21.7% (inactive). The inhibition in test [7] is -1.87% (inactive); in test [8], -10.2% (inactive).
Regarding `COC(=O)CCc1c(C)c(C#N)c2nc3ccccc3n2c1N1CCCC1`, the viability was 100% in test [1]; 100% (inactive) in test [3]; 98.1% (inactive) in test [4]; 73.2% (inactive) in test [5]; 27.7% in test [6] (setting [9]); 73.2% in test [6] (setting [10]). Further, the Her2 level in test [2] was 84% (inactive). In test [6] (H69AR cells + 2 uM doxorubicin), the differential viability (reversal) is 45.5% (inactive). Further, the values for the inhibition in test [7] and in test [8] were -8.24% (inactive) and 8.67% (inactive), respectively.
`O=C(O)c1ccc2c(c1)N(Cc1ccccc1F)C(=O)c1ccccc1S2=O` (stereo not given): the viability in test [1] was 96%; in test [3] it was 96% (inactive); in test [4] it was 92.8% (inactive); in test [5] it was 103% (inactive); in test [6] (setting [9]), 97.8%; in test [6] (setting [10]), 103%. Further, the Her2 level in test [2] was 83.5% (inactive). In addition, the differential viability (reversal) in test [6] (H69AR cells + 2 uM doxorubicin) is 5.27% (inactive). Further, the figures for the inhibition in test [7] and in test [8] were -3.73% (inactive) and 4.43% (inactive), respectively.
With `CCOC(=O)N1CCN(S(=O)(=O)c2cc(C)c(C)cc2C)CC1`, the viability in test [1] was 96.5%; in test [3], 96.5% (inactive); in test [4] it was 104% (inactive); in test [5], 95.3% (inactive); in test [6] (setting [9]) it was 89.3%; in test [6] (setting [10]), 95.3%. In addition, the Her2 level in test [2] is 87% (inactive). The differential viability (reversal) in test [6] (H69AR cells + 2 uM doxorubicin) was 6.04% (inactive). In addition, the inhibition in test [7] is -4.34% (inactive); in test [8], 2.22% (inactive).
In the case of `O=C(CCN1C(=O)COc2ccccc21)N1CCN(c2ccccn2)CC1`, the viability in test [1] was 130%; in test [3], 130% (inactive); in test [4], 114% (inactive); in test [5], 106% (inactive); in test [6] (setting [9]), 78.6%; in test [6] (setting [10]), 106%. Moreover, the Her2 level in test [2] is 96.5% (inactive). The differential viability (reversal) in test [6] (H69AR cells + 2 uM doxorubicin) was 27.7% (inactive). In addition, the results for the inhibition in test [7] and in test [8] were -2.08% (inactive) and 3.33% (inactive), respectively.
